Results gathered from unrelated publications.
Protocols differ between the studies behind these lines.
Target: Serine/threonine-protein kinase ULK3 (ULK3, Homo sapiens, UniProt Q6PHR2)
One construct used (Q6PHR2 1-472): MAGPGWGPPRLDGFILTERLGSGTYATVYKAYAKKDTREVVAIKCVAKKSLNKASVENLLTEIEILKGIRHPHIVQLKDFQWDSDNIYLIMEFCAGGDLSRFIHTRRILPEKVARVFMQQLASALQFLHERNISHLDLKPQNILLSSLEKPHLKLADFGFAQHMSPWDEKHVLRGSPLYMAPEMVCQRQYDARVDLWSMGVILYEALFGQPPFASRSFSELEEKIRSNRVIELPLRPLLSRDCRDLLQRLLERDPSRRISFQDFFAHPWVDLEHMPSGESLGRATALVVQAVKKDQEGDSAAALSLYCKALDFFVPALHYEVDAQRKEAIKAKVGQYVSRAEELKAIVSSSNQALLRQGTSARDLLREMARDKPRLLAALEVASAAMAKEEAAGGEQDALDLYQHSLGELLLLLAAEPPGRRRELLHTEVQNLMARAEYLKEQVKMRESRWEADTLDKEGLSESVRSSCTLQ

SMILES	assay	setting	endpoint	result
Cc1ccc(C(=O)NCc2ccsc2)cc1C#Cc1cn(C(C)C)c2ncnc(N)c12	enzyme activity, inhibitor	1 µM	activity vs control	84%
Nc1ncnc2occ(-c3ccc(NC(=O)Nc4cc(C(F)(F)F)ccc4F)cc3)c12	cell-free assay, inhibitor	20 µM	remaining signal	0.6%
O=C1Nc2ccc(Cl)cc2C1=Cc1cc(Cl)c(O)c(Cl)c1	cell-free assay	0.5 µM	remaining signal	92.2%
COc1cc(-c2cn(C3CCc4ccccc4N(CC(F)(F)F)C3=O)nn2)ccc1-n1ccc(C)n1 (centres unmarked)	cell-free assay, competition with immobilised ligand	1 µM	remaining binding	61%
CCN(CC)CCNC(=O)c1c(C)[nH]c(/C=C2\C(=O)Nc3ccc(F)cc32)c1C	cell-free assay	0.5 µM	remaining signal	57.4%
c1ccc(N2CCN(Cc3nc4ccccc4[nH]3)CC2)nc1	binding, competition with immobilised ligand	1 µM	remaining binding	100%
Cc1cc(NC(=O)c2cccc3cc(-c4cccc5[nH]nc(N)c45)ccc23)ccc1F	enzyme activity, inhibitor	0.1 µM	activity vs control	98%
Cc1cc(NC(=O)c2cccc(S(F)(F)(F)(F)F)c2)cc(-n2ccn3nc(-c4cccnc4)cc23)c1	cell-free assay, competition with immobilised ligand	1 µM	remaining binding	75.2%
Cc1sc(C(=O)NC2COC2)cc1-n1cc(NC(=O)Nc2c(F)cccc2Cl)cn1	enzyme activity, inhibitor	10 µM	remaining activity	105%
Cc1ccc(C(=O)Nc2ccc(CN3CCN(C)CC3)c(C(F)(F)F)c2)cc1C#Cc1cnc2cccnn12	enzyme activity, inhibitor	23.5 nM	remaining activity	61%
COc1cc2c(Nc3ccc(Br)cc3F)ncnc2cc1OCC1CCN(C)CC1	cell-free assay	0.5 µM	remaining signal	105%
C[C@@H](c1cccc(C#N)c1)n1cc(Cl)cc(C(N)=O)c1=N	cell-free assay, competition with immobilised ligand	1 µM	remaining binding	75%
COc1cc2c(N3CCN(C(=O)Nc4ccc(OC(C)C)cc4)CC3)ncnc2cc1OCCCN1CCCCC1	cell-free assay	0.5 µM	remaining signal	101%
Cc1cnc(NC2CCOCC2)nc1-n1cnc(C(=O)NC(CN)c2cc(F)cc(Cl)c2)c1 (centres unmarked)	enzyme activity, inhibitor, radiometric	1 µM	remaining activity	91%
